Measured values: ChEMBL document CHEMBL3232914, “Ultrasound promoted one pot synthesis of novel fluorescent triazolyl spirocyclic oxindoles using DBU based task specific ionic liquids and their antimicrobial activity” (2014)
Converted amounts (≈) assume the structure as drawn. The source made the active and inactive calls. The calls are words filed in the database; no cut-off is given here.

How the values were obtained:
[1] = test system: Bacillus subtilis; test: Antibacterial activity against Bacillus subtilis MTCC 121 assessed as growth inhibition at 4 mg/mL after 24 hrs by agar well diffusion method; assay type: functional; settings: MTCC 121, 24 h, read-out: DIZ
How it was run: (§1)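 Agar wells 8 mm in diameter. The read-out is the diameter of the growth inhibition zone in mm, including the well, given as the mean of three replicates.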

[2] = test system: Pseudomonas aeruginosa; settings: MTCC 741, 4 mg/mL
[3] = test system: Bacillus subtilis; test: Bactericidal activity against Bacillus subtilis MTCC 121 after 24 hrs; assay type: functional; settings: MTCC 121, 24 h
[4] = test system: Saccharomyces cerevisiae; test: Antifungal activity against Saccharomyces cerevisiae MTCC 170 assessed as growth inhibition at 4 mg/mL after 24 hrs by agar well diffusion method; assay type: functional; settings: MTCC 170, 24 h, read-out: DIZ; how it was run: as §1
[5] = test system: Staphylococcus aureus; test: Antibacterial activity against Staphylococcus aureus MTCC 96 assessed as growth inhibition at 4 mg/mL after 24 hrs by agar well diffusion method; assay type: functional; settings: MTCC 96, 24 h, read-out: DIZ; how it was run: as §1
[6] = test system: Saccharomyces cerevisiae; test: Antifungal activity against Saccharomyces cerevisiae MTCC 170 assessed as growth inhibition by macrodilution tube method; assay type: functional
How it was run: (§2)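 The MIC against the yeasts was determined with amphotericin-B as the reference standard drug.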

[7] = test system: Bacillus subtilis; test: Antibacterial activity against Bacillus subtilis MTCC 121 assessed as growth inhibition after 24 hrs by macrodilution tube method; assay type: functional; settings: MTCC 121, 24 h
[8] = test system: Staphylococcus aureus; test: Bactericidal activity against Staphylococcus aureus MTCC 96 after 24 hrs; assay type: functional; settings: MTCC 96, 24 h
[9] = test system: Escherichia coli; test: Antibacterial activity against Escherichia coli MTCC 1652 assessed as growth inhibition at 4 mg/mL after 24 hrs by agar well diffusion method; assay type: functional, organism-based
How it was run: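 Agar well diffusion with 8 mm wells. The inhibition zone diameter is reported in mm, with the well diameter included. Values are means of three replicates.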

[10] = test system: Staphylococcus aureus; test: Antibacterial activity against Staphylococcus aureus MTCC 96 assessed as growth inhibition after 24 hrs by macrodilution tube method; assay type: functional; settings: MTCC 96, 24 h
[11] = test system: Candida albicans; test: Antifungal activity against Candida albicans MTCC 227 assessed as growth inhibition at 4 mg/mL after 24 hrs by agar well diffusion method; assay type: functional; settings: MTCC 227, 24 h, read-out: DIZ; how it was run: as §1
[12] = test system: Candida albicans; test: Antifungal activity against Candida albicans MTCC 227 assessed as growth inhibition by macrodilution tube method; assay type: functional; how it was run: as §2
[13] = test system: Pseudomonas aeruginosa; test: microbe, parasite or virus in culture; settings: MTCC 741, 24 h, read-out: DIZ

| SMILES | zone of inhibition at 4000 µg/mL [1] | DIZ [2] | MBC [3] | zone of inhibition at 4000 µg/mL [4] | zone of inhibition at 4000 µg/mL [5] | MIC [6] | MIC [7] | MBC [8] | diameter of the inhibition zone (DIZ) [9] | MIC [10] | zone of inhibition at 4000 µg/mL [11] | MIC [12] | zone of inhibition at 4000 µg/mL [13] |
| --- | --- | --- | --- | --- | --- | --- | --- | --- | --- | --- | --- | --- | --- |
| Cn1c2c(c(=O)n(C)c1=O)C1(C(=O)N(Cc3cn(-c4ccc([N+](=O)[O-])cc4)nn3)c3ccccc31)C(C#N)=C(N)O2 (stereo not given) | 18.6 mm | inactive | 128 µg/mL (≈ 231 µM) | 13.6 mm | 15.3 mm | 512 µg/mL (≈ 925 µM) | 64 µg/mL (≈ 116 µM) | 512 µg/mL (≈ 925 µM) | inactive | 128 µg/mL (≈ 231 µM) | 12.6 mm | 512 µg/mL (≈ 925 µM) |  |
| CC1(C)CC(=O)C2=C(C1)OC(N)=C(C#N)C21C(=O)N(Cc2cn(-c3ccc(F)c(Cl)c3)nn2)c2ccccc21 (stereo not given) | 21.3 mm | inactive | 128 µg/mL (≈ 235 µM) | 14.3 mm | 19.6 mm | 256 µg/mL (≈ 470 µM) | 32 µg/mL (≈ 58.7 µM) | 128 µg/mL (≈ 235 µM) | inactive | 64 µg/mL (≈ 117 µM) | 13.6 mm | 256 µg/mL (≈ 470 µM) |  |
| COc1ccc(-n2cc(CN3C(=O)C4(C(C#N)=C(N)OC5=C4C(=O)CC(C)(C)C5)c4ccccc43)nn2)cc1 (stereo not given) | 17.3 mm | inactive | 256 µg/mL (≈ 490 µM) | 15.6 mm | 15.6 mm | 64 µg/mL (≈ 122 µM) | 128 µg/mL (≈ 245 µM) | 256 µg/mL (≈ 490 µM) | inactive | 128 µg/mL (≈ 245 µM) | 16.6 mm | 128 µg/mL (≈ 245 µM) |  |
| N#CC1=C(N)OC2=C(C(=O)CCC2)C12C(=O)N(Cc1cn(-c3ccc(Br)cc3)nn1)c1ccccc12 (stereo not given) | 20.3 mm | inactive | 128 µg/mL (≈ 236 µM) | 14.3 mm | 18.6 mm | 256 µg/mL (≈ 471 µM) | 32 µg/mL (≈ 58.9 µM) | 64 µg/mL (≈ 118 µM) | inactive | 64 µg/mL (≈ 118 µM) | 12.6 mm | 512 µg/mL (≈ 942 µM) |  |
| CC1(C)CC(=O)C2=C(C1)OC(N)=C(C#N)C21C(=O)N(Cc2cn(-c3ccccc3)nn2)c2ccccc21 (stereo not given) | 16.3 mm | inactive | 256 µg/mL (≈ 520 µM) | 14.3 mm | 14.6 mm | 256 µg/mL (≈ 520 µM) | 128 µg/mL (≈ 260 µM) | 128 µg/mL (≈ 260 µM) | inactive | 128 µg/mL (≈ 260 µM) | 13.3 mm | 256 µg/mL (≈ 520 µM) |  |
| COc1ccc(-n2cc(CN3C(=O)C4(C(C#N)=C(N)Oc5c4c(=O)n(C)c(=O)n5C)c4ccccc43)nn2)cc1 (stereo not given) | 17.6 mm | inactive | 256 µg/mL (≈ 475 µM) | 17.6 mm | 15.3 mm | 64 µg/mL (≈ 119 µM) | 128 µg/mL (≈ 238 µM) | 512 µg/mL (≈ 951 µM) | inactive | 256 µg/mL (≈ 475 µM) | 14.6 mm | 128 µg/mL (≈ 238 µM) |  |
| Cc1ccc(-n2cc(CN3C(=O)C4(C(C#N)=C(N)OC5=C4C(=O)CC(C)(C)C5)c4ccccc43)nn2)cc1 (stereo not given) | 15.6 mm | inactive | 256 µg/mL (≈ 505 µM) | 14 mm | 14.3 mm | 256 µg/mL (≈ 505 µM) | 32 µg/mL (≈ 63.2 µM) | 256 µg/mL (≈ 505 µM) | inactive | 128 µg/mL (≈ 253 µM) | 12.6 mm | 512 µg/mL (≈ 1010 µM) |  |
| CC1(C)CC(=O)C2=C(C1)OC(N)=C(C#N)C21C(=O)N(Cc2cn(-c3ccc([N+](=O)[O-])cc3)nn2)c2ccccc21 (stereo not given) | 17.3 mm | inactive | 256 µg/mL (≈ 476 µM) | 15.3 mm | 16.6 mm | 256 µg/mL (≈ 476 µM) | 128 µg/mL (≈ 238 µM) | 128 µg/mL (≈ 238 µM) | inactive | 128 µg/mL (≈ 238 µM) | 14.3 mm | 256 µg/mL (≈ 476 µM) |  |
| N#CC1=C(N)OC2=C(C(=O)CCC2)C12C(=O)N(Cc1cn(-c3ccc([N+](=O)[O-])cc3)nn1)c1ccccc12 (stereo not given) | 18.6 mm | inactive | 256 µg/mL (≈ 502 µM) | 13.6 mm | 17.6 mm | 256 µg/mL (≈ 502 µM) | 128 µg/mL (≈ 251 µM) | 256 µg/mL (≈ 502 µM) | inactive | 128 µg/mL (≈ 251 µM) | 12.3 mm | 512 µg/mL (≈ 1000 µM) |  |
| Cc1ccc(-n2cc(CN3C(=O)C4(C(C#N)=C(N)OC5=C4C(=O)CCC5)c4ccccc43)nn2)cc1 (stereo not given) | 16.3 mm | inactive | 128 µg/mL (≈ 267 µM) | 15.6 mm | 13.6 mm | 128 µg/mL (≈ 267 µM) | 128 µg/mL (≈ 267 µM) | 512 µg/mL (≈ 1070 µM) | inactive | 256 µg/mL (≈ 535 µM) | 14.3 mm | 128 µg/mL (≈ 267 µM) |  |
| Cc1ccc(-n2cc(CN3C(=O)C4(C(C#N)=C(N)Oc5c4c(=O)n(C)c(=O)n5C)c4ccccc43)nn2)cc1 (stereo not given) | 16.3 mm | inactive | 128 µg/mL (≈ 245 µM) | 14.3 mm | 14.3 mm | 256 µg/mL (≈ 490 µM) | 128 µg/mL (≈ 245 µM) | 256 µg/mL (≈ 490 µM) | inactive | 128 µg/mL (≈ 245 µM) | 12.3 mm | 512 µg/mL (≈ 980 µM) |  |
| Cn1c2c(c(=O)n(C)c1=O)C1(C(=O)N(Cc3cn(-c4ccc(Br)cc4)nn3)c3ccccc31)C(C#N)=C(N)O2 (stereo not given) | 22.3 mm | inactive | 64 µg/mL (≈ 109 µM) | 15.3 mm | 20.6 mm | 128 µg/mL (≈ 218 µM) | 16 µg/mL (≈ 27.2 µM) | 64 µg/mL (≈ 109 µM) | inactive | 32 µg/mL (≈ 54.5 µM) | 13.3 mm | 256 µg/mL (≈ 436 µM) |  |
| CC1(C)CC(=O)C2=C(C1)OC(N)=C(C#N)C21C(=O)N(Cc2cn(-c3ccc(Br)cc3)nn2)c2ccccc21 (stereo not given) | 22.2 mm | inactive | 64 µg/mL (≈ 112 µM) | 14.6 mm | 19.3 mm | 128 µg/mL (≈ 224 µM) | 16 µg/mL (≈ 28 µM) | 128 µg/mL (≈ 224 µM) | inactive | 32 µg/mL (≈ 56 µM) | 13.3 mm | 512 µg/mL (≈ 896 µM) |  |
| COc1ccc(-n2cc(CN3C(=O)C4(C(C#N)=C(N)OC5=C4C(=O)CCC5)c4ccccc43)nn2)cc1 (stereo not given) | 15.6 mm | inactive | 128 µg/mL (≈ 259 µM) | 16.3 mm | 14 mm | 64 µg/mL (≈ 129 µM) | 32 µg/mL (≈ 64.7 µM) | 512 µg/mL (≈ 1040 µM) | inactive | 64 µg/mL (≈ 129 µM) | 16 mm | 128 µg/mL (≈ 259 µM) |  |
| C[C@@H]1[C@H](O)[C@@H](C)/C=C/C=C/C=C/C=C/C=C/C=C/C=C/[C@H](O[C@@H]2O[C@H](C)[C@@H](O)[C@H](N)[C@@H]2O)C[C@@H]2O[C@](O)(C[C@@H](O)C[C@@H](O)[C@H](O)CC[C@@H](O)C[C@@H](O)CC(=O)O[C@H]1C)C[C@H](O)[C@H]2C(=O)O [AMPHOTERICIN B] |  |  |  | 18.3 mm |  | 100 µg/mL (≈ 108 µM) |  |  |  |  | 17.6 mm | 100 µg/mL (≈ 108 µM) |  |
| O=C(O)c1cn(C2CC2)c2cc(N3CCNCC3)c(F)cc2c1=O [CIPROFLOXACIN] | 24 mm |  | 6.25 µg/mL (≈ 18.9 µM) |  | 26.6 mm |  | 6.25 µg/mL (≈ 18.9 µM) | 6.25 µg/mL (≈ 18.9 µM) |  |  |  |  | 22 mm |
| CC1(C)CC(=O)C2=C(C1)OC(N)=C(C#N)C21C(=O)N(Cc2cn(-c3cccc(Cl)c3)nn2)c2ccccc21 (stereo not given) | 20.6 mm | inactive | 128 µg/mL (≈ 243 µM) | 13.6 mm | 19.3 mm | 256 µg/mL (≈ 486 µM) | 32 µg/mL (≈ 60.7 µM) | 128 µg/mL (≈ 243 µM) | inactive | 64 µg/mL (≈ 121 µM) | 12.3 mm | 512 µg/mL (≈ 972 µM) |  |
